From PubChem BioAssay
Plk1 PBD FP: inhibitors of human Plk1 polo box domain binding | 97,000 tested, 0.13% active | inhibition, %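 (tested at about 20 µM)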 | P53350 | Plk1 PBD phosphopeptide binding, fluorescence polarization; in the data active = inhibition above about 34%, passing the limit was not always enough
PLK1 inh: PLK1 (human) kinase inhibition; recombinant PLK1 kinase, TR-FRET peptide phosphorylation; P53350; 97,000 tested, 0.53% active; AID 619; inhibition, % at 10 µM;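 active = inhibition of 50% or more in the single-concentration screen; inactive = inhibition below 50%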;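 note: 0% = DMSO max control and 100% = H-89 dihydrochloride min control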
Pyk2 oligo antag: blocks oligomerization of human Pyk2 in cells; Q14289; Q293 cells, Pyk2 FERM NanoBiT luminescence; stronger effect = lower value; z-score (the deposit names both 25 µM and 10 µM); 99,000 tested, 0.83% active; AID 1347419;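 active = Z-score of -3 or lower, scaled per plate to the spread of control and sample wells; inactive = z-score above -3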;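 note: negative z-score means lost luminescence so less FERM oligomerization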
FAK blocker: blocks human focal adhesion kinase activity | biochemical FAK kinase activity assay | inhibition, %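 (tested at 7 µM)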 | 97,000 tested, 0.84% active | AID 727;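 note: 0% = DMSO and 100% = reference compound high control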
HIV Rev-RRE inh: disrupts HIV-1 Rev binding to RRE RNA | inhibition, % at 8 µM | 97,000 tested, 0.79% active | Rev peptide-RRE RNA binding, FRET | AID 704;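 active = inhibition above the screen-wide mean plus 3 SD, cut at about 35% in these data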;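 note: 0% = median DMSO wells and 100% = median Neomycin B control wells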
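Test system: labelled RRE RNA duplex and labelled Rev peptide. Times: 5 min compound–RNA preincubation, then 15 min with peptide, 25 °C. Doses: single-dose 8 µM. Measured by: FRET, excitation 480 nm, emission 540 nm donor and 671 nm acceptor. Measure: % inhibition of FRET ratio versus controls.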
Cav32 inh: human Cav3.2 channel inhibition, primary screen | O95180 | Cav3.2-expressing cells, Fluo-4 calcium fluorescence FDSS; stronger effect = lower value | B-score at 10 µM | 100,000 tested, 4% active | AID 449739;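 active = single-dose well whose peak fluorescence ratio is a statistical outlier from its plate by either plate-standardised score or position-corrected B-score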
FAK inh confirm: FAK (human) inhibition confirmed. shares compounds with FAK blocker. FAK kinase biochemical inhibition assay. inhibition, % at 7 µM. 750 tested, 28% active
Numbers without * were called inactive; nt = not tested or not shown. In the library only some 5.8% were active in any assay of this set; here they are far more common. Cut-off read from the data, not from the text of the source, unless noted: active = inhibition above about 19%; inactive = the rest.

SMILES | Plk1 PBD FP | PLK1 inh | Pyk2 oligo antag | FAK blocker | HIV Rev-RRE inh | Cav32 inh | FAK inh confirm
CN1CCc2nc3sc(C(=O)C45CC6CC(CC(C6)C4)C5)c(N)c3cc2C1 | -17 | -3 | -0.02 | 51* | 25 | nt | 34*
C#CCNC(=O)C1=C[C@@H](c2ccc(Br)cc2)C[C@@H](OCCCCO)O1 | nt | nt | nt | nt | nt | 0.071 | nt
O=C(Nc1ccc(N2CCOCC2)c(Cl)c1)c1cccc(F)c1 | -12 | -5 | -0.53 | 4 | 4 | 0.045 | nt
Cc1nn(Cc2ccc(C(=O)Nc3nccs3)cc2)c(C)c1Cl | -7 | -11 | -1.2 | 22* | 13 | nt | 3
O=C(CNS(=O)(=O)c1ccc(F)cc1)N1CCN(c2ccccc2)CC1 | 10 | -10 | 0.75 | 2 | 5 | 0.64 | nt
CCOC(=O)C1CCN(c2c(NC3CCCc4ccccc43)c(=O)c2=O)CC1 (stereo unspecified) | -3 | -15 | nt | -3 | 6 | -0.059 | nt
CCOC(=O)C1C(=O)NC(SCC(N)=O)=C(C#N)C1c1ccccc1OCC (stereo unspecified) | nt | nt | -0.16 | nt | nt | -0.022 | nt
CCCCNC(=O)C1CC(c2c(Cl)cccc2Cl)=NO1 (stereo unspecified) | 5 | -2 | nt | 0 | -2 | 1.1 | nt
O=C(CCNS(=O)(=O)c1cccs1)Nc1nccs1 | 10 | 19 | -0.22 | 83* | 6 | 0.76 | -1
Cc1ccc(NC(=O)CN2C(=O)S/C(=C\c3cccn3-c3cccc(C(=O)O)c3)C2=O)c(C)c1 | 1 | -8 | 0.91 | 65* | -2 | -0.18 | 1
Cc1ccc(NC(=O)CSc2nc3ccccc3c3nc(CCc4c(C)n[nH]c4C)nn23)cc1F | -11 | -11 | 0.57 | 21* | 1 | -1.2 | 12
O=C(C1COc2ccccc2O1)N1CCc2ccccc21 (stereo unspecified) | -18 | -22 | 1 | 24* | -13 | 0.21 | 7
Cc1ccc2c(CC(=O)OCc3cc(=O)n4c(n3)sc3ccccc34)coc2c1 | -3 | -21 | 1.8 | 23* | -2 | nt | 0
CS(=O)(=O)N(CC(=O)N1CCOCC1)Cc1ccccc1 | -13 | -16 | 0 | 35* | 0 | 0.025 | 1
O=c1cc(CSc2nnc(-c3cccs3)n2Cc2ccccc2)nc2sc3ccccc3n12 | 8 | -7 | -0.97 | 31* | -7 | -1.8 | 4
Cc1ccc(NC2=C(N3CCOCC3)C(=O)c3ccccc3C2=O)cc1 | -20 | -10 | -0.77 | 43* | 10 | -0.13 | 3
O=C1NC(c2ccccc2)(C(F)(F)F)C(=O)N1Cc1cccnc1 (stereo unspecified) | -15 | -5 | -2 | 2 | 2 | -0.19 | nt
COCCOC(=O)C1=C(C)NC2=C(C(=O)CC(c3cccs3)C2)C1c1ccsc1 (stereo unspecified) | -47 | -11 | -2 | 23* | 4 | 1.5 | 19*
O=S(=O)(NCCOc1ccc(F)cc1)c1ccc2c(c1)OCCO2 | -28 | -10 | -1 | 0 | 2 | -0.68 | nt
CC(C)(C)n1nnnc1C(c1cccnc1)N1CCN(C(=O)c2ccco2)CC1 (stereo unspecified) | 10 | -12 | -0.28 | 0 | 3 | 0.23 | nt
CC(=O)Nc1cccc(Oc2ccc(-c3noc(C)n3)cc2)c1 | 7 | -2 | -0.21 | 3 | 7 | -0.58 | nt
O=C(NC1CCCCC1)C(c1ccc2ncccc2c1)N(Cc1cccs1)C(=O)c1cccs1 (stereo unspecified) | -1 | -6 | -2.9 | 7 | -1 | -1.6 | nt
CC1(C)Cc2c(sc3c2c(=N)n(Cc2ccco2)c(=O)n3CC(=O)Nc2ccc(Cl)cc2)CO1 | nt | nt | -0.12 | nt | nt | -1.2 | nt
Cc1cc(C)nc(SCc2nnc(SCC(=O)Nc3nc(-c4ccccc4)cs3)n2C)n1 | 17 | -13 | 0.66 | 1 | 0 | -2.3 | nt
CCc1nc(NCc2cccnc2)c2oc3ccccc3c2n1 | 5 | 0 | -1.6 | 20* | 4 | 1.2 | 5
SMILES | Plk1 PBD FP | PLK1 inh | Pyk2 oligo antag | FAK blocker | HIV Rev-RRE inh | Cav32 inh | FAK inh confirm
Cc1noc(C)c1CSc1nnc2c(C)cc3ccccc3n12 | -5 | -3 | nt | 1 | 7 | nt | nt
COc1cccc(CN2CC(O)=C(c3nc(-c4ccc(Cl)cc4)cs3)C2=N)c1 | -10 | -3 | -1.2 | 32* | 10 | nt | 26*
CSc1cccc(NC(=O)CSc2nc3ccccc3o2)c1 | 0 | 7 | 1.2 | -1 | 8 | -3.6 | nt
Cc1ccc(NC(=O)COc2ccc(/C=N/NC(=O)CSCc3ccccc3)cc2)cc1 | 11 | -8 | 1 | 20* | 7 | -0.38 | 1
CN1C(=O)/C(=C/c2cn(CC(=O)N3CCCCC3)c3ccccc23)c2ccccc21 | 14 | -4 | nt | 26* | 11 | -1.4 | 28*
CC1=Nn2c(nc(-c3ccccc3)c2-c2ccccc2)NC(=O)C1Br (stereo unspecified) | -15 | -4 | -0.4 | -2 | 3 | 0.81 | nt
Clc1ccc(Br)cc1-c1nc(-c2ccncc2)no1 | 2 | -12 | 0.01 | 28* | 5 | -0.29 | 6
CCc1ccc(OCC(=O)Nc2ccc(-c3nc4ccccc4o3)c(O)c2)cc1 | -40 | -10 | 0.36 | 30* | 10 | 0.13 | 21*
Cc1ccc(Cc2cnc(NC(=O)c3ccco3)s2)cc1 | 1 | 1 | -1.2 | 4 | 10 | -0.14 | nt
CCCC(c1nnnn1CC1CCCO1)N1CCN(c2nc3ccccc3s2)CC1 (stereo unspecified) | -14 | -10 | -2.4 | 1 | 7 | -0.62 | nt
CCOC(=O)N1CCN(C(=O)CS(=O)Cc2nc(-c3ccc(C)cc3)oc2C)CC1 (stereo unspecified) | 4 | -13 | nt | 2 | 6 | -0.04 | nt
Cc1cc(C)n2nc(C(=O)Nc3ccc4c(c3)OCO4)nc2n1 | 12 | -6 | 1.6 | 93* | 5 | 0.1 | 3
O=C(Nc1ccc(Cl)c(Cl)c1)N1CCSC1c1ccco1 (stereo unspecified) | -15 | 0 | 0.6 | 26* | 11 | -7.7* | 17
Cc1cccc(NC(=O)C2CCCN(S(=O)(=O)c3cccc4nsnc34)C2)c1 (stereo unspecified) | -19 | -5 | -0.94 | 94* | 7 | 0.024 | -1
Cn1c2ccccc2c(=O)n2c(=O)c3ccccc3cc12 | 3 | -16 | nt | 31* | 1 | 0.045 | 47*
COC(=O)C1=C(C)OC(N)=C(C#N)C1c1ccccc1F (stereo unspecified) | 2 | -6 | 0.12 | 1 | 3 | 2.5 | nt
O=C1C2CC=CCC2C(=O)N1c1n[nH]c(-c2ccccc2)n1 (stereo unspecified) | 20 | 10 | 0.24 | -2 | 10 | 1.2 | nt
Oc1ccc(N=Cc2ccc(O)c(O)c2)cc1 | -19 | 35 | 0.78 | 22* | -2 | 0.12 | 2
CC(=O)CSc1nc(N)c(C#N)c(-c2cccs2)c1C#N | -18 | -2 | -2.2 | 1 | 8 | 1.1 | nt
CCOc1ccc2nnc(-c3ccc(Br)cc3)n2n1 | 5 | 2 | -0.28 | -7 | -1 | 0.45 | nt
Cc1ccc(C(=O)COC(=O)c2ccc3c(c2)C(=O)N(c2cccc4ncccc24)C3=O)cc1C | 4 | -1 | 0.29 | 39* | 12 | 0.044 | 23*
COc1cc(OC)c2c3c(c(C4CCCCC4)nc2c1)CCC3 | nt | nt | nt | nt | nt | 0.44 | nt
O=C(NCCc1c[nH]c2ccccc12)C1CCN(c2nnc(N3CCCC3=O)s2)CC1 | -13 | 12 | -0.85 | 36* | 3 | -0.39 | 31*
COC(=O)CSC1=C(C#N)C(c2ccc(C(C)C)cc2)CC(=O)N1 (stereo unspecified) | -31 | -1 | nt | -1 | 10 | -0.18 | nt
